Compound activity as filed in PubChem BioAssay.
Only some compounds are listed: those with a hit (about 0.95% of all), similar ones and a draw of the others.
HKDC1 inh – HKDC1 hexokinase inhibitors, primary screen, biochemical, fluorescence, uHTS. recombinant HKDC1, G6PDH/diaphorase resazurin coupled fluorescence. inhibition, % at 20 µM. 0.16% of 340,000 active. AID 493160, 2011;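 active means inhibition above about 35% when tested at 20 µM, limit read from the data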;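 further: plate controls were DMSO wells with enzyme for no effect and DMSO wells lacking enzyme for full effect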
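Test system: HK5 enzyme. Quantity: 5 µg/mL HK5 final. Reagent: glucose and ATP substrates. Schedule: 90 min reaction incubation at room temperature, dark. Technique: resazurin-to-resorufin fluorescence via G6PDH and diaphorase coupling, 525/613 nm. Control set: DMSO wells with and without enzyme mix.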
UBC9 SUMO inh – inhibitors of in vitro SUMOylation cascade, primary screen, biochemical, HTRF, uHTS. inhibition, % at 35 µM. AID 2006, 2009. HTRF SUMOylation assay, SAE1/SAE2 + UBC9. SUMO-conjugating enzyme UBC9 (Homo sapiens), P63279. 0.36% of 290,000 active; in the data active means inhibition above about 50%, passing the limit was not always enough
Target sequence (P63279 whole entry, looked up): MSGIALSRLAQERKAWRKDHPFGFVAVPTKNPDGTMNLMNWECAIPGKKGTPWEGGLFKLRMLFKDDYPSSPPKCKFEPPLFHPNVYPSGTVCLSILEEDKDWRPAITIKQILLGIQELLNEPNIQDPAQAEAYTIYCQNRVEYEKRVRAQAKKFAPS
G6PDH CS – L. mesenteroides G6PDH inhibitors, counter-screen for G6PDH-coupled screening assays, biochemical, Leuconostoc mesenteroides enzyme; Purified L. mesenteroides G6PDH, diaphorase/resazurin coupled fluorescence, 45 min; inhibition, % at 5 µM; 0.12% of 200,000 active; in the data active means inhibition above about 50%
p97 ATPase inh – inhibitors of human p97 ATPase, primary screen, biochemical; AID 1481, 2009; recombinant p97 ATPase, Kinase-Glo ATP luminescence, 3 h; Transitional endoplasmic reticulum ATPase (Homo sapiens), P55072; 0.42% of 220,000 active; inhibition, % at 8 µM; in the data active means inhibition above about 15%;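 further: 0% = DMSO vehicle and 100% = wells lacking enzyme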
Diaphorase inh – diaphorase inhibitors and chemical oxidizers, primary screen, counter-screen for diaphorase-coupled primary assays, biochemical, uHTS, resorufin fluorescence; diaphorase resazurin-to-resorufin fluorescence, NADH, 16 min; bacterial (C. kluyveri) enzyme, not human; inhibition, % at 20 µM; 0.69% of 190,000 active; AID 1217, 2008;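 active means primary screen inhibition at 20 µM above a set limit, cut at about 50% in these data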;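 further: plate controls were DMSO with full reaction for no effect and wells lacking NADH for full effect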
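Benchmarks: positive control wells lacking NADH, neutral wells with DMSO only. System: bacterial diaphorase enzyme (C. kluyveri). Input: 0.14 U/mL diaphorase, enzyme working solution. Detection: resorufin fluorescence, excitation 544 nm, emission 590 nm. Times: 16-min room-temperature incubation before reading.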
HKDC1 act conf2 – HKDC1 hexokinase activators, confirmation, biochemical, single concentration; shares compounds with HKDC1 inh; recombinant HKDC1, G6PDH/diaphorase resazurin fluorescence; stronger effect = lower value; inhibition, % at 20 µM; 14% of 740 active;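 active means inhibition at or below a set negative limit, negative inhibition meaning the enzyme was activated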
Active calls of the source: *.

How did O=C1NC(=S)NC(=O)C1=Cc1ccc2c(c1)CCN2CCCCl do in these assays?
HKDC1 inh: 59.0*; UBC9 SUMO inh: 44.8; p97 ATPase inh: 17.9*; HKDC1 act conf2: 10.2

What do the screens show for `Nc1c(C(=O)OC2CCCCC2)c2nc3ccccc3nc2n1CC1CCCO1` (stereo not given)?
HKDC1 inh: 6.6; UBC9 SUMO inh: 18.6; G6PDH CS: 3.4; p97 ATPase inh: 1.6; Diaphorase inh: 34.3

Results for Nc1c(C(=O)NCc2ccco2)c2nc3ccccc3nc2n1CCN1CCOCC1 ?
HKDC1 inh: 11.4; UBC9 SUMO inh: 34.0; G6PDH CS: 6.9; p97 ATPase inh: 6.5; Diaphorase inh: 21.9

Results for CCC(=NCC1CCCO1)c1c(O)n(-c2ccc(OC)cc2)c(=O)[nH]c1=O (stereo not given) ?
HKDC1 inh: -4.0; UBC9 SUMO inh: 11.1; p97 ATPase inh: 4.7

Results for CC[C@@]1(O)C(=O)OCc2c1cc1n(c2=O)Cc2cc3ccccc3nc2-1 ?
UBC9 SUMO inh: 49.2; p97 ATPase inh: 3.3
